Most compounds without a hit are left out; they make up all but 12% or so of the library.
Diaphorase inh: diaphorase inhibitors and chemical oxidizers, primary screen, counter-screen for diaphorase-coupled primary assays, biochemical, uHTS, resorufin fluorescence; diaphorase resazurin-to-resorufin fluorescence, NADH, 16 min; bacterial (C. kluyveri) enzyme, not human; inhibition, % at 20 µM; hit rate 0.69% among 190,000; AID 1217, 2008;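 active = primary screen inhibition at 20 µM above a set limit, cut at about 50% in these data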
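Benchmarks: positive control wells lacking NADH, neutral wells with DMSO only. System: bacterial diaphorase enzyme (C. kluyveri). Input: 0.14 U/mL diaphorase, enzyme working solution. Detection: resorufin fluorescence, excitation 544 nm, emission 590 nm. Times: 16-min room-temperature incubation before reading.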
WT yeast gro inh: growth inhibition of WT strain, primary screen, mitochondrial fusion inhibitor project, WT and mutant strains, chemical genetic | hit rate 2.1% among 190,000 | inhibition, % at 10 µM | mitochondrial fusion phenotypic screen; in the data active = inhibition above about 58%; tested in S. cerevisiae
Diaphorase act: compounds boosting diaphorase resazurin reduction – biochemical, uHTS, resorufin fluorescence, counter-screen for diaphorase-coupled primary assays, primary screen; activation factor at 20 µM; Diaphorase/resazurin coupled assay, 16 min; hits give high values; 1 = vehicle wells, 0 = NADH-free wells; hit rate 0.005% among 190,000;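 active = diaphorase activity raised at least twofold by the compound at 20 µM; inactive = activation factor below 2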
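Material: purified diaphorase enzyme from Clostridium kluyveri; Also added: 0.114 mM NADH and 0.1 mM resazurin, final amounts; Doses: single compound dose of 20 µM, 1% DMSO final; Times: 16 min enzyme reaction, ambient temperature; Detection: resorufin fluorescence, excitation 544 nm, emission 590 nm; Measure: increased resorufin signal from activators or reducing compounds.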
Lmaj promast: Leishmania major promastigote growth inhibition, primary screen; Leishmania major promastigotes, resazurin fluorescence viability; inhibition, % at 10 µM; hit rate 9% among 200,000; AID 1063, 2008; in the data active = inhibition above about 50%;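 also: promastigotes grown with compound for 44 hours at 28 °C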
ROMK primary: ROMK potassium channel modulators, primary screen, cell-based, thallium flux, MLSMR library. ATP-sensitive inward rectifier potassium channel 1 (Homo sapiens), P48048. Tet-inducible ROMK, thallium flux fluorescence; actives lie on both sides. B-score at 10 µM. hit rate 2% among 130,000;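 active = signal ratio slope over the read window, or its plate-corrected B-score, at least 3 SD from the plate mean, either direction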;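 also: B-score of the F/F0 ratio slope over 7 to 12 s after thallium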
KCC2 mod: KCC2 cotransporter modulators, thallium flux, primary screen, cell-based, HEK293 KCC2, FluoZin-2 fluorescence, MLSMR | Solute carrier family 12 member 5 (Homo sapiens), Q9H2X9 | KCC2 cells, thallium flux FluoZin-2 fluorescence | B-score of Tl+ flux slope (higher = more flux/activation; lower = inhibition) at 10 µM | hit rate 2.2% among 190,000 | AID 1456, 2008;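 active = thallium flux slope and its plate-corrected score both differing from the plate sample mean at a set confidence after two filtering rounds, in either direction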;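 also: slope of fluorescence scaled to starting intensity during 10 to 20 s after thallium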
Hits are given with their value.

How did CCNC(=S)N/N=C(\C)c1cc2ccccc2o1 do in these assays?
Diaphorase inh: inactive; WT yeast gro inh: inactive; Diaphorase act: inactive; Lmaj promast: inactive; KCC2 mod: 9.1

Results for O=C(Nc1ccc2c(c1)CCC2)Nc1ccc2c(c1)OCO2 ?
Diaphorase inh: inactive; WT yeast gro inh: inactive; Diaphorase act: inactive; Lmaj promast: inactive; KCC2 mod: inactive

How did N#CC1=C2N=C(N)c3c(sc4c3CCCCC4)N2C2=C(C(=O)CCC2)C1c1ccccc1 (configuration not stated) do in these assays?
Diaphorase inh: inactive; WT yeast gro inh: inactive; Diaphorase act: inactive; Lmaj promast: inactive; KCC2 mod: inactive

How did COc1ccc(NC(=O)CCSc2ccc(C)cc2)cc1S(=O)(=O)Nc1ccccc1Cl do in these assays?
Diaphorase inh: inactive; WT yeast gro inh: inactive; Diaphorase act: inactive; Lmaj promast: 88; KCC2 mod: inactive

Results for CC1CCCC(C)N1C(=O)COc1ccc(C(=O)N/N=C/c2ccc(C(=O)O)cc2)cc1 (configuration not stated) ?
Diaphorase inh: inactive; WT yeast gro inh: inactive; Diaphorase act: inactive; Lmaj promast: inactive; ROMK primary: inactive; KCC2 mod: inactive

What do the screens show for `NC(=O)COC(=O)CCSc1ccc(Cl)cc1`?
Diaphorase inh: inactive; WT yeast gro inh: inactive; Diaphorase act: inactive; Lmaj promast: inactive; ROMK primary: inactive; KCC2 mod: inactive

What do the screens show for `CN1CCN(/N=C/c2c3ccccc3c(Cl)c3ccccc23)CC1`?
Diaphorase inh: inactive; WT yeast gro inh: inactive; Diaphorase act: inactive; Lmaj promast: 66; ROMK primary: inactive; KCC2 mod: inactive

How did CN(C(=O)CSc1nnc(-c2cccc(F)c2)n1N)C1CCS(=O)(=O)C1 (configuration not stated) do in these assays?
Diaphorase inh: inactive; WT yeast gro inh: inactive; Diaphorase act: inactive; Lmaj promast: inactive; ROMK primary: inactive; KCC2 mod: inactive

How did NC(=O)C(=O)N/N=C/c1c(F)c(F)c(F)c(F)c1F do in these assays?
Diaphorase inh: inactive; WT yeast gro inh: inactive; Diaphorase act: inactive; Lmaj promast: inactive; ROMK primary: inactive; KCC2 mod: inactive

What do the screens show for `CC(=O)Nc1sc2c(c1C(c1ccc(Cl)cc1)N1CCOCC1)CCCC2` (configuration not stated)?
Diaphorase inh: inactive; WT yeast gro inh: 81; Diaphorase act: inactive; Lmaj promast: inactive; KCC2 mod: inactive

How did O=C(N/N=C/c1ccc(-c2ccccc2[N+](=O)[O-])o1)c1cncc(Br)c1 do in these assays?
Diaphorase inh: inactive; WT yeast gro inh: inactive; Diaphorase act: inactive; Lmaj promast: 98; ROMK primary: inactive; KCC2 mod: inactive

Results for CCCN(CCC)CCCNC(=O)c1cc2c(=O)n(C)c3ccccc3c2n1C ?
Diaphorase inh: inactive; WT yeast gro inh: inactive; Diaphorase act: inactive; Lmaj promast: 51; KCC2 mod: inactive

What do the screens show for `Cc1noc(C)c1CCC(=O)N1CCCC(CCC(=O)NCc2ccc(F)c(F)c2)C1` (configuration not stated)?
Diaphorase inh: inactive; WT yeast gro inh: inactive; Diaphorase act: inactive; Lmaj promast: inactive; ROMK primary: inactive; KCC2 mod: inactive

Results for COCCCNC(=O)CN(c1cc([N+](=O)[O-])ccc1OC)S(C)(=O)=O ?
Diaphorase inh: inactive; WT yeast gro inh: inactive; Diaphorase act: inactive; Lmaj promast: inactive; ROMK primary: inactive

How did C/C(=N\NC(=O)c1ccc(F)cc1)c1cccc(NC(=O)c2ccco2)c1 do in these assays?
Diaphorase inh: inactive; WT yeast gro inh: inactive; Diaphorase act: inactive; Lmaj promast: 67; KCC2 mod: inactive

How did O=[N+]([O-])c1ccccc1-c1ccc(/C=N/n2cnnc2)o1 do in these assays?
Diaphorase inh: inactive; WT yeast gro inh: inactive; Diaphorase act: inactive; Lmaj promast: inactive; ROMK primary: inactive; KCC2 mod: inactive

What do the screens show for `CCOc1ccc(NC(=O)c2ccccc2OCC(=O)c2ccccc2)cc1`?
Diaphorase inh: inactive; WT yeast gro inh: inactive; Diaphorase act: inactive; Lmaj promast: inactive; ROMK primary: inactive; KCC2 mod: inactive

Results for CCc1nnc(NC(=O)CSc2nc(-c3ccccc3)cc(-c3ccc(OC)cc3)c2C#N)s1 ?
Diaphorase inh: inactive; WT yeast gro inh: inactive; Diaphorase act: inactive; Lmaj promast: inactive; KCC2 mod: inactive

Screening data: PubChem, several laboratories
